Experimental data taken from ChEMBL document CHEMBL5712892, “EZH1 and EZH2 promote skeletal growth by repressing inhibitors of chondrocyte proliferation and hypertrophy” (Nat Commun, 2016).
Active and inactive are the calls of the source. No cut-off for these calls is given here.

Assays:
EZH1/2 (Mus musculus) [1] = molecular target: T1, EZH1/2 (Mus musculus) (UniProt Q61188+P70351); test: Inhibition of Ezh1/2 in wild-type C57BL/6 mouse isolated primary chondrocyte pellets assessed as increase in Igfbp5 expression at 2 uM by RT-PCR analysis; type: cell-based
Method in brief: (§1)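 Pellets of 2.4×10^5 primary chondrocytes from 1-week-old wild-type mice (400 g, 10 min) were cultured up to 4 weeks, switched to 0.1% FBS medium after 16 h. DMSO or UNC1999 (2 µM final) was added at 16 h and refreshed every other day. Col10a1, Ihh, Igfbp3 and Igfbp5 mRNA were measured by real-time RT-PCR at several time points; two-way ANOVA, N = 6.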

EZH1/2 (Mus musculus) [2] = molecular target: T1, EZH1/2 (Mus musculus); test: Inhibition of Ezh1/2 in wild-type C57BL/6 mouse isolated primary chondrocytes assessed as increase in Cdkn2b expression at 2 uM by RT-PCR analysis; type: cell-based; settings: Primary chondrocyte
Method in brief: (§2)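 Monolayer primary chondrocytes from 1-week-old wild-type mice received DMSO or UNC1999 (2 µM final) 16 h after plating. RNA was extracted and Cdkn2a and Cdkn2b mRNA quantified by real-time RT-PCR; N = 6.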

EZH1/2 (Mus musculus) [3] = molecular target: T1, EZH1/2 (Mus musculus); test: Inhibition of Ezh1/2 in wild-type C57BL/6 mouse isolated primary chondrocytes assessed as increase in Cdkn2a expression at 2 uM by RT-PCR analysis; type: cell-based; settings: Primary chondrocyte; method in brief: as §2
EZH1/2 (Mus musculus) [4] = molecular target: T1, EZH1/2 (Mus musculus); test: Inhibition of Ezh1/2 in Igfbp5-treated wild-type C57BL/6 mouse fetal metatarsal bone assessed as reduction in hypertrophic cell size at 2 uM; type: tissue-based
Method in brief: (§3)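 Fetal metatarsals (middle three) from E18 wild-type C57BL/6 mice cultured 3 days at 37 °C, 5% CO2 in α-MEM with 0.2% BSA, 0.1 mM β-glycerophosphate, 50 µg ml-1 ascorbic acid. DMSO or UNC1999 (2 µM), ± Igf1 100 ng ml-1, Igfbp3 50 nM or Igfbp5 50 nM, added at start and refreshed day 2. Hypertrophic cell heights averaged within a 100×100 µm area at HZ centre; N = 6.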

EZH1/2 (Mus musculus) [5] = molecular target: T1, EZH1/2 (Mus musculus); test: Inhibition of Ezh1/2 in wild-type C57BL/6 mouse isolated primary chondrocytes assessed as reduction in cell proliferation at 2 uM by [3H]thymidine based liquid scintillation counting analysis; settings: Primary chondrocyte
Method in brief: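 Monolayer primary chondrocytes (2×10^5 per well) from 1-week-old wild-type mice were treated with DMSO or 2 µM UNC1999 from 16 h after plating. At 24 h after plating they were labelled with 1 µCi 3H-thymidine for 16 h, washed and collagenase-detached. Radioactivity was read by liquid scintillation counting; N = 6.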

EZH1/2 (Mus musculus) [6] = molecular target: T1, EZH1/2 (Mus musculus); test: Inhibition of Ezh1/2 in wild-type C57BL/6 mouse fetal metatarsal bone assessed as reduction in H3K27me2 expression at 2 microM by immunohistochemical analysis; type: tissue-based
Method in brief: (§4)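 E18 wild-type C57BL/6 metatarsals cultured 3 days with DMSO or 2 µM UNC1999, added at start and refreshed day 2. Paraffin sections were proteinase K retrieved (100 µg ml-1, 30 min, room temperature) and peroxidase blocked. They were immunostained with anti-H3K27me2 or anti-H3K27me3 (1:1,000) by ABC/DAB.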

EZH1/2 (Mus musculus) [7] = molecular target: T1, EZH1/2 (Mus musculus); test: Inhibition of Ezh1/2 in wild-type C57BL/6 mouse fetal metatarsal bone assessed as reduction in H3K27me3 expression at 2 microM by immunohistochemical analysis; type: tissue-based; method in brief: as §4
EZH1/2 (Mus musculus) [8] = molecular target: T1, EZH1/2 (Mus musculus); test: Inhibition of Ezh1/2 in wild-type C57BL/6 mouse isolated primary chondrocyte pellets assessed as reduction in H3K27me3 level at 2 uM measured after 1 week by immunohistological staining based assay; type: cell-based; settings: time 1.0 weeks
Method in brief: (§5)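 Chondrocyte pellets (2.4×10^5 cells, from 1-week-old wild-type mice) were kept in 0.1% FBS medium with DMSO or 2 µM UNC1999 from 16 h, refreshed every other day, for 1 week. Sections were immunostained for H3K27me2 or H3K27me3 (1:1,000, proteinase K retrieval, DAB).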

EZH1/2 (Mus musculus) [9] = molecular target: T1, EZH1/2 (Mus musculus); test: Inhibition of Ezh1/2 in wild-type C57BL/6 mouse isolated primary chondrocyte monolayer culture assessed as increase in Igfbp5 expression at 2 uM by immunostaining analysis; type: cell-based
EZH1/2 (Mus musculus) [10] = molecular target: T1, EZH1/2 (Mus musculus); test: Inhibition of Ezh1/2 in wild-type C57BL/6 mouse isolated primary chondrocytes transfected with Cdkn2a SiRNA assessed as reduction in cell proliferation at 2 uM measured after 24 hrs by [3H]thymidine based liquid scintillation counting analysis; settings: Primary chondrocyte
Method in brief: (§6)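 Primary chondrocytes (1×10^5 per well) from 1-week-old wild-type mice were hyaluronidase-treated (5 U ml-1, 6 h) at 40 h. They were then transfected with 40 pmol siRNA against Cdkn2a and/or Cdkn2b, or scrambled control, using Lipofectamine 2000. DMSO or 2 µM UNC1999 was added 16 h post-transfection. Proliferation was measured 24 h later by 3H-thymidine uptake and scintillation counting; N = 6.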

EZH1/2 (Mus musculus) [11] = molecular target: T1, EZH1/2 (Mus musculus); test: Inhibition of Ezh1/2 in wild-type C57BL/6 mouse fetal metatarsal bone assessed as increase in Igfbp3 expression at 2 uM by immunostaining assay; type: tissue-based
EZH1/2 (Mus musculus) [12] = molecular target: T1, EZH1/2 (Mus musculus); test: Inhibition of Ezh1/2 in wild-type C57BL/6 mouse isolated primary chondrocytes transfected with Cdkn2b SiRNA assessed as reduction in cell proliferation at 2 uM measured after 24 hrs by [3H]thymidine based liquid scintillation counting analysis; settings: Primary chondrocyte; method in brief: as §6
EZH1/2 (Mus musculus) [13] = molecular target: T1, EZH1/2 (Mus musculus); test: Inhibition of Ezh1/2 in wild-type C57BL/6 mouse isolated primary chondrocyte pellets assessed as reduction in H3K27me2 level at 2 uM measured after 1 week by immunohistological staining based assay; type: cell-based; settings: time 1.0 weeks; method in brief: as §5
EZH1/2 (Mus musculus) [14] = molecular target: T1, EZH1/2 (Mus musculus); test: Inhibition of Ezh1/2 in Igfbp3-treated wild-type C57BL/6 mouse fetal metatarsal bone assessed as reduction in hypertrophic cell size at 2 uM; type: tissue-based; method in brief: as §3
EZH1/2 (Mus musculus) [15] = molecular target: T1, EZH1/2 (Mus musculus); test: Inhibition of Ezh1/2 in wild-type C57BL/6 mouse fetal metatarsal bone assessed as reduction in hypertrophic cell size at 2 uM; type: tissue-based; method in brief: as §3
EZH1/2 (Mus musculus) [16] = molecular target: T1, EZH1/2 (Mus musculus); test: Inhibition of Ezh1/2 in wild-type C57BL/6 mouse isolated primary chondrocyte pellets assessed as reduction in cell hypertrophy at 2 uM measured after 1 week by alcian blue staining based assay; settings: time 1.0 weeks
Method in brief: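 Wild-type chondrocyte pellets were cultured in 0.1% FBS medium with DMSO or 2 µM UNC1999 (from 16 h, refreshed every other day). Alcian blue-stained histological sections were examined for cell size at different time points, including 1 week.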

EZH1/2 (Mus musculus) [17] = molecular target: T1, EZH1/2 (Mus musculus); test: Inhibition of Ezh1/2 in wild-type C57BL/6 mouse isolated primary chondrocyte pellets assessed as increase in Igfbp3 expression at 2 uM by RT-PCR analysis; type: cell-based; method in brief: as §1
EZH1/2 (Mus musculus) [18] = molecular target: T1, EZH1/2 (Mus musculus); test: Inhibition of Ezh1/2 in wild-type C57BL/6 mouse fetal metatarsal bone assessed as increase in Igfbp5 expression at 2 uM by immunostaining assay; type: tissue-based
EZH1/2 (Mus musculus) [19] = molecular target: T1, EZH1/2 (Mus musculus); test: Inhibition of Ezh1/2 in wild-type C57BL/6 mouse isolated primary chondrocyte pellets assessed as reduction in Col10a1 expression at 2 uM by RT-PCR analysis; type: cell-based; method in brief: as §1
EZH1/2 (Mus musculus) [20] = molecular target: T1, EZH1/2 (Mus musculus); test: Inhibition of Ezh1/2 in wild-type C57BL/6 mouse isolated primary chondrocyte pellets assessed as reduction in Ihh expression at 2 uM by RT-PCR analysis; type: cell-based; method in brief: as §1
EZH1/2 (Mus musculus) [21] = molecular target: T1, EZH1/2 (Mus musculus); test: Inhibition of Ezh1/2 in wild-type C57BL/6 mouse isolated primary chondrocyte monolayer culture assessed as increase in Igfbp3 expression at 2 uM by immunostaining analysis; type: cell-based
EZH1/2 (Mus musculus) [22] = molecular target: T1, EZH1/2 (Mus musculus); test: Inhibition of Ezh1/2 in Igf1-treated wild-type C57BL/6 mouse fetal metatarsal bone assessed as reduction in hypertrophic cell size at 2 uM; type: tissue-based; method in brief: as §3

`CCCc1cc(C)[nH]c(=O)c1CNC(=O)c1cc(-c2ccc(N3CCN(C(C)C)CC3)nc2)cc2c1cnn2C(C)C` was tested, and the inhibition (EZH1/2 (Mus musculus) [1]) was “Active”, the inhibition (EZH1/2 (Mus musculus) [2]) was “Active” and the inhibition (EZH1/2 (Mus musculus) [3]) was “Active”. The inhibition (EZH1/2 (Mus musculus) [4]) was “Active”, the inhibition (EZH1/2 (Mus musculus) [5]) was “Active” and the inhibition (EZH1/2 (Mus musculus) [6]) was “Active”. The inhibition (EZH1/2 (Mus musculus) [7]) was “Active”, the inhibition (EZH1/2 (Mus musculus) [8]) was “Active” and the inhibition (EZH1/2 (Mus musculus) [9]) was “inactive”. For the same compound, the inhibition (EZH1/2 (Mus musculus) [10]) was “inactive”, the inhibition (EZH1/2 (Mus musculus) [11]) was “Active” and the inhibition (EZH1/2 (Mus musculus) [12]) was “inactive”. For the same compound, the inhibition (EZH1/2 (Mus musculus) [13]) was “Active”, the inhibition (EZH1/2 (Mus musculus) [14]) was “Active” and the inhibition (EZH1/2 (Mus musculus) [15]) was “Active”. The inhibition (EZH1/2 (Mus musculus) [16]) was “Active”, the inhibition (EZH1/2 (Mus musculus) [17]) was “inactive” and the inhibition (EZH1/2 (Mus musculus) [18]) was “Active”. The inhibition (EZH1/2 (Mus musculus) [19]) was “Active”, the inhibition (EZH1/2 (Mus musculus) [20]) was “Active” and the inhibition (EZH1/2 (Mus musculus) [21]) was “Active”. The inhibition (EZH1/2 (Mus musculus) [22]) was “inactive”.
